In one data set the test system is Staphylococcus aureus. Description: Antibacterial activity against Staphylococcus aureus ATCC 25923 after 24 hrs by two-fold serial dilution method. In kind it is functional. The following applies: ATCC 25923, 24 h. A digest of the protocol:
(§1)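 Run in Mueller-Hinton medium, read by MTT method, with compounds tested in nutrient broth (NB) by two-fold serial dilution. Seeded broth containing microbial spores was prepared in NB from 24 h old cultures grown on nutrient agar.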

Another data set deals with Bacillus subtilis. Description: Antibacterial activity against Bacillus subtilis ATCC 530 after 24 hrs by two-fold serial dilution method. It is filed as functional. As to conditions: ATCC 530, 24 h. A digest of the protocol: as §1
The next data set deals with Escherichia coli. Description: Antibacterial activity against Escherichia coli ATCC 25922 after 24 hrs by two-fold serial dilution method. In kind it is functional. As to conditions: ATCC 25922, 24 h. A digest of the protocol:
as §1

A further data set deals with Pseudomonas aeruginosa. Briefly: Antibacterial activity against Pseudomonas aeruginosa ATCC 27853 after 24 hrs by two-fold serial dilution method. The following applies: ATCC 27853, 24 h. In kind it is functional. In outline:
as §1

Data set [1] in a line: Inhibition of Staphylococcus aureus TyrRS compound preincubated for 10 mins by liquid scintillation counting in presence of L-ring-3,5-[3H]tyrosine.
A short description of data set [2]: Toxicity in RBC (unknown origin) assessed as hemolysis. It is filed as cell-based. As to conditions: erythrocyte.

Values after ≈ are worked out from the molar mass of the structure shown.

Take `CC1(C)S[C@@H]2[C@H](NC(=O)Cc3ccccc3)C(=O)N2[C@H]1C(=O)O` [PENICILLIN G]: the minimum inhibitory concentration (MIC) (as a rule, the least concentration at which growth counts as inhibited) was 1.02 µg/mL (≈ 3.06 µM) against Staphylococcus aureus, 0.335 µg/mL (≈ 1 µM) in the data set on Bacillus subtilis, 22.8 µg/mL (≈ 68.3 µM) against Escherichia coli and 18.6 µg/mL (≈ 55.7 µM) with Pseudomonas aeruginosa.
Turning to `O=C(N[C@H](CO)[C@H](O)c1ccc([N+](=O)[O-])cc1)C(Cl)Cl` [CHLORAMPHENICOL], the MIC with Staphylococcus aureus is 0.178 µg/mL (≈ 0.551 µM); against Bacillus subtilis it was 0.078 µg/mL (≈ 0.241 µM); with Escherichia coli, 0.064 µg/mL (≈ 0.198 µM).
On to `Cc1ncc([N+](=O)[O-])n1CCN1CCN(C(c2ccccc2)c2ccccc2)CC1`, for which the MIC in the data set with Staphylococcus aureus was 0.003 µg/mL (≈ 0.0074 µM); against Bacillus subtilis it was 0.011 µg/mL (≈ 0.0271 µM); in the data set with Escherichia coli it was above 50 µg/mL; in the data set with Pseudomonas aeruginosa, above 50 µg/mL. For the same compound, in data set [1], the IC50 (usually the concentration that inhibits the measured activity by half) is 0.0024 µM. Also, in data set [2], the LC30 is above 10000 µg/mL.
On to `COc1ccc(N2CCN(CCn3c([N+](=O)[O-])cnc3C)CC2)cc1`, for which the MIC in the data set on Staphylococcus aureus was 0.123 µg/mL (≈ 0.356 µM); against Bacillus subtilis, 0.033 µg/mL (≈ 0.0955 µM); with Escherichia coli, above 50 µg/mL; in the data set on Pseudomonas aeruginosa it was above 50 µg/mL. Further, the IC50 in data set [1] amounted to 0.0067 µM. For the same compound, the LC30 in data set [2] was above 10000 µg/mL.
As to `Cc1ncc([N+](=O)[O-])n1CCN1CCN(C(c2ccccc2)c2ccc(Cl)cc2)CC1` (configuration not stated), the MIC was 0.593 µg/mL (≈ 1.35 µM) in the data set on Staphylococcus aureus, 0.185 µg/mL (≈ 0.421 µM) in the data set with Bacillus subtilis, above 50 µg/mL against Escherichia coli and above 50 µg/mL with Pseudomonas aeruginosa. Further, the IC50 in data set [1] is 1.72 µM. Besides, in data set [2], the LC30 is above 10000 µg/mL.
As to `COc1cccc(N2CCN(CCn3c([N+](=O)[O-])cnc3C)CC2)c1`, the MIC against Staphylococcus aureus is 0.656 µg/mL (≈ 1.9 µM); against Bacillus subtilis it was 0.805 µg/mL (≈ 2.33 µM); against Escherichia coli, above 50 µg/mL; in the data set on Pseudomonas aeruginosa, above 50 µg/mL. The half-inhibitory concentration (IC50) in data set [1] came out at 7.65 µM. The LC30 in data set [2] was above 10000 µg/mL.
Take `Cc1ncc([N+](=O)[O-])n1CCN1CCN(c2ccccc2)CC1`: the MIC is above 50 µg/mL in the data set with Staphylococcus aureus, 1.55 µg/mL (≈ 4.92 µM) in the data set with Bacillus subtilis, above 50 µg/mL with Escherichia coli and above 50 µg/mL against Pseudomonas aeruginosa. Also, the IC50 in data set [1] came to 20.5 µM. Besides, in data set [2], the LC30 is above 10000 µg/mL.
As to `Cc1ncc([N+](=O)[O-])n1CCN1CCN(c2ccccc2Cl)CC1`, the MIC in the data set on Staphylococcus aureus was 0.203 µg/mL (≈ 0.58 µM); against Bacillus subtilis, 0.142 µg/mL (≈ 0.406 µM); against Escherichia coli, above 50 µg/mL; with Pseudomonas aeruginosa, above 50 µg/mL. In data set [1], the IC50 amounted to 0.0086 µM. The LC30 in data set [2] is above 10000 µg/mL.
On to `Cc1ncc([N+](=O)[O-])n1CCN1CCN(C(c2ccc(F)cc2)c2ccc(F)cc2)CC1`, for which the MIC in the data set on Staphylococcus aureus, in the data set with Bacillus subtilis, against Escherichia coli and against Pseudomonas aeruginosa was above 50 µg/mL throughout. For the same compound, the IC50 in data set [1] is 25.8 µM. In addition, the LC30 in data set [2] was above 10000 µg/mL.
Consider `Cc1ncc([N+](=O)[O-])n1CCN1CCN(c2ccccc2F)CC1`, for which the MIC was 17.1 µg/mL (≈ 51.3 µM) against Staphylococcus aureus, above 50 µg/mL in the data set with Bacillus subtilis, above 50 µg/mL against Escherichia coli and above 50 µg/mL in the data set with Pseudomonas aeruginosa. Moreover, the IC50 in data set [1] was 23.4 µM. For the same compound, in data set [2], the LC30 is above 10000 µg/mL.
As for `Cc1ncc([N+](=O)[O-])n1CCN1CCN(c2ccc(F)cc2)CC1`, the MIC against Staphylococcus aureus, against Bacillus subtilis, against Escherichia coli and against Pseudomonas aeruginosa was above 50 µg/mL in each case. Moreover, the IC50 in data set [1] was 25.2 µM. Also, the LC30 in data set [2] is above 10000 µg/mL.
`Cc1ncc([N+](=O)[O-])n1CCN1CCN(c2ccc(Cl)c(Cl)c2)CC1`: the MIC against Staphylococcus aureus is 11.6 µg/mL (≈ 30.1 µM); against Bacillus subtilis it was 6.83 µg/mL (≈ 17.8 µM); in the data set on Escherichia coli it was above 50 µg/mL; against Pseudomonas aeruginosa, above 50 µg/mL. Besides, the IC50 in data set [1] was 16.2 µM. Moreover, the LC30 in data set [2] is above 10000 µg/mL.
As to `Cc1ccc(N2CCN(CCn3c([N+](=O)[O-])cnc3C)CC2)c(C)c1`, the MIC in the data set with Staphylococcus aureus is 1.61 µg/mL (≈ 4.69 µM); in the data set on Bacillus subtilis, 4.31 µg/mL (≈ 12.6 µM); in the data set on Escherichia coli, above 50 µg/mL; against Pseudomonas aeruginosa, above 50 µg/mL. Besides, in data set [1], the IC50 amounted to 12.6 µM. The LC30 in data set [2] is above 10000 µg/mL.
`Cc1ncc([N+](=O)[O-])n1CCN1CCN(c2cccc(Cl)c2Cl)CC1`: the MIC against Staphylococcus aureus is 11.1 µg/mL (≈ 28.9 µM); with Bacillus subtilis it was 14.4 µg/mL (≈ 37.4 µM); against Escherichia coli, above 50 µg/mL; in the data set on Pseudomonas aeruginosa, above 50 µg/mL. Besides, in data set [1], the IC50 amounted to 13.6 µM. The LC30 in data set [2] was above 10000 µg/mL.
Turning to `COc1ccccc1N1CCN(CCn2c([N+](=O)[O-])cnc2C)CC1`, the MIC with Staphylococcus aureus was 0.583 µg/mL (≈ 1.69 µM); against Bacillus subtilis, 0.272 µg/mL (≈ 0.787 µM); with Escherichia coli it was above 50 µg/mL; against Pseudomonas aeruginosa it was above 50 µg/mL. In addition, the IC50 in data set [1] was determined as 1.12 µM. Further, in data set [2], the LC30 is above 10000 µg/mL.
On to `Cc1ncc([N+](=O)[O-])n1CCN1CCN(c2cccc(Cl)c2)CC1`, for which the MIC with Staphylococcus aureus was 1.8 µg/mL (≈ 5.15 µM); against Bacillus subtilis, 2.57 µg/mL (≈ 7.34 µM); in the data set with Escherichia coli, above 50 µg/mL; in the data set on Pseudomonas aeruginosa, above 50 µg/mL. The IC50 in data set [1] is 10.5 µM. For the same compound, the LC30 in data set [2] was above 10000 µg/mL.
With `Cc1ncc([N+](=O)[O-])n1CCN1CCN(c2cccc(C(F)(F)F)c2)CC1`, the MIC in the data set on Staphylococcus aureus is 18.1 µg/mL (≈ 47.2 µM); against Bacillus subtilis, 3.29 µg/mL (≈ 8.58 µM); against Escherichia coli, above 50 µg/mL; in the data set with Pseudomonas aeruginosa it was above 50 µg/mL. Further, in data set [1], the IC50 was found to be 15.3 µM. Further, the LC30 in data set [2] is above 10000 µg/mL.

The record behind these values is ChEMBL document CHEMBL3232728, “Synthesis, molecular docking and biological evaluation of metronidazole derivatives containing piperazine skeleton as potential antibacterial agents” (Bioorg Med Chem, 2014).
